The source made the active and inactive calls.
Key:
Assay type in all cases: functional, cell-based
[1] = test system: A2780; experiment: Cytotoxicity against human A2780 cells after 72 hrs by MTT assay
Outline: (§1)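 Cells kept in RPMI 1640 with 10% FBS in 96-well plates, 24 h at 37 °C, then samples added from DMSO solution at final 10 μM. Growth assessed after 72 h by MTT (4 h at 37 °C), formazan dissolved in DMSO, absorbance at 570 nm. Camptothecin as positive control.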

[2] = test system: BGC-823; experiment: Cytotoxicity against human BGC823 cells after 72 hrs by MTT assay; outline: as §1
[3] = test system: A549; experiment: Cytotoxicity against human A549 cells after 72 hrs by MTT assay; outline: as §1
[4] = test system: Bel-7402; experiment: Cytotoxicity against human Bel7402 cells after 72 hrs by MTT assay; outline: as §1
[5] = test system: HCT-8; experiment: Cytotoxicity against human HCT8 cells after 72 hrs by MTT assay; outline: as §1
[6] = test system: HCT-116; experiment: Cytotoxicity against human HCT116 cells after 72 hrs by MTT assay; outline: as §1

Measured: Activity

CC(C)=C1C[C@@]2(C)C(=CC1=O)[C@@H](O)[C@H](O)[C@H](O)[C@@H]2C
inactive: [1] | [2] | [3] | [4] | [5] | [6]

C=C(C)[C@@H]1C[C@@]2(C)C(=CC1=O)[C@@H](O)[C@H](O)[C@H](O)[C@@H]2C
inactive: [1] | [2] | [3] | [4] | [5] | [6]

C=C(C)[C@H]1C[C@@]2(C)C(=CC1=O)[C@H](O)[C@H](O)C[C@@H]2C
inactive: [1] | [2] | [3] | [4] | [5] | [6]

C=C(C)[C@@H]1C[C@@]2(C)C(=CC(=O)C[C@@H]2C)C[C@H]1O
inactive: [1] | [2] | [3] | [4] | [5] | [6]

C=C(C(C)=O)C(=C\c1cccc(C)c1N)/C(=C/O)CC
inactive: [1] | [2] | [3] | [4] | [5] | [6]

C=C1CC[C@H]2C(C)(C)CCC[C@]2(C)[C@H]1C[C@@]12O[C@@H]1[C@H](O)C(CO)=CC2=O
inactive: [1] | [2] | [3] | [4] | [5] | [6]

C=C(C)[C@@H]1CC[C@@]2(C)OC3=C(C[C@@H]12)C(=O)[C@@H]1C[C@@]3(O)CO1
inactive: [1] | [2] | [3] | [4] | [5] | [6]

CC(=O)O[C@H]1[C@@H](O)CC2=CC(=O)C(O)=C[C@]2(C)[C@H]1C
inactive: [1] | [2] | [3] | [4] | [5] | [6]

C[C@H]1CCC(=O)O[C@@H]2C(=O)c3c(O)cccc3O[C@H]21
inactive: [1] | [2] | [3] | [4] | [5] | [6]

— ChEMBL document CHEMBL3608231, “Eremophilane Sesquiterpenes and Polyketones Produced by an Endophytic Guignardia Fungus from the Toxic Plant Gelsemium elegans” (J Nat Prod, 2015)
